High-throughput results (PubChem)
Arrestin-AP2 inh: inhibitors of human beta-arrestin and AP2 interaction | inhibition, % at 10 µM | FITC-arrestin peptide / GST-AP2 beads, flow cytometry; AP2 beta2 appendage carries R879A mutation | 340,000 compounds, 0.31% hits;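 active means inhibition above a set limit, near 3 SD of compounds lacking own fluorescence, cut at about 54% in these data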
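System: GST-AP2 R879A glutathione beads | Also added: FITC-arrestin peptide, 50 nM | Times: 12 min plus 1 h, RT | Signal: Bead flow cytometry, FITC channel | Buffer or medium: PBS with 0.05% Tween 20 and 0.1% BSA | Read-out basis: Percent drop in bead-associated FITC signal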
MEKK2wt PB1 HTS: raises or lowers MEK5 binding to wildtype human MEKK2 PB1 domain | Q9Y2U5 | bead flow cytometry, Alexa488-MEK5 binding to MEKK2 WT; actives lie on both sides | binding response (% of control), % at 10 µM | 290,000 compounds, 1.1% hits | AID 1531; in the data active means binding response below about 67% or above about 130%
MEKK3 PB1 HTS: MEKK3-MEK5 PB1 interaction, increase or decrease | bead-based flow cytometry, Alexa488-MEK5 binding to MEKK3; actives lie on both sides; 0 = blocked by unlabeled MEK5, 100 = vehicle | Q99759 | 290,000 compounds, 1.4% hits | binding response (% of control), % at 10 µM;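 active means binding response more than 3 SD above or below the average of its plate-row segment, actives on both sides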;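 further: Alexa488 bead fluorescence after subtracting the streptavidin-only scavenger bead signal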
MEKK2mut PB1 HTS: signal of MEK5 binding to mutant human MEKK2 PB1 domain; bead flow cytometry, Alexa488-MEK5 binding to MEKK2 mutant; percent response, % at 10 µM; 290,000 compounds, 0.35% hits; in the data active means percent response above about 24%, passing the limit was not always enough
Arr AP2 CP1: blocks beta-arrestin peptide binding to human AP2; 1,300 compounds, 2% hits; GST-AP2 beads, FITC arrestin peptide binding, flow cytometry; GST-fused beta2-adaptin appendage, R879A mutant; AID 504908; shares compounds with Arrestin-AP2 inh; inhibition, % at 10 µM;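 active means inhibition above a set limit, roughly 3 SD of non-fluorescent compound noise, cut at about 38% in these data; inactive means inhibition at or below that limit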;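 further: loss of bead fluorescence from 50 nM FITC arrestin peptide bound to appendage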
Target sequence (P63010 whole entry, looked up, the tested form may be a part, one chain of several): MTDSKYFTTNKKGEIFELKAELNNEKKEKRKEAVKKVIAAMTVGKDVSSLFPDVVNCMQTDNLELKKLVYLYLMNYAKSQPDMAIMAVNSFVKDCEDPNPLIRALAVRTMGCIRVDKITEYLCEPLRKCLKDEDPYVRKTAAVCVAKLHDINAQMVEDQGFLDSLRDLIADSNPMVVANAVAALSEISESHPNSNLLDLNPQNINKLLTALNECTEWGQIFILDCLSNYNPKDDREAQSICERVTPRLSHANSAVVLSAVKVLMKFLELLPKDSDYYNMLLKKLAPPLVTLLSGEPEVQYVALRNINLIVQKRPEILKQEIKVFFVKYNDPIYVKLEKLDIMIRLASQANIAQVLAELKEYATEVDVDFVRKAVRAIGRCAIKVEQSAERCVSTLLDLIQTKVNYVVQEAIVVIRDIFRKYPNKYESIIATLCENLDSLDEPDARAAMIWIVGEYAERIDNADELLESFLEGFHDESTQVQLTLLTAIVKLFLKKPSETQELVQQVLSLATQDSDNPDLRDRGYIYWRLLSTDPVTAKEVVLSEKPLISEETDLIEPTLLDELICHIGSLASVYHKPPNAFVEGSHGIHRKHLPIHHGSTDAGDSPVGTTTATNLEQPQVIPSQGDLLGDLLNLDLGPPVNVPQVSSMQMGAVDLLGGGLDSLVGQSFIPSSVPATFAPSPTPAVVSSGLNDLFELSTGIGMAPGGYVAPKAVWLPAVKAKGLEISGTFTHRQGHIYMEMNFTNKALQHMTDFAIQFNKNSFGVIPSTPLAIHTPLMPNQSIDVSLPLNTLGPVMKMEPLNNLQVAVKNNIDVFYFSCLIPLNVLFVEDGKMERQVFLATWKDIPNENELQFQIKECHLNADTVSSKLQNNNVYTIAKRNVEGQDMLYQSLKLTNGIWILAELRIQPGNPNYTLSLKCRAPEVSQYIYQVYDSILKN
GST GSH counter: GST-GSH bead binding interference, counter-screen; 1,300 compounds, 2% hits; inhibition, % at 10 µM; shares compounds with Arrestin-AP2 inh; GST-fluorescein binding to GSH beads, fluorescence; AID 588338;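 active means inhibition above 50%, about 3 SD of the inhibition seen with non-fluorescent compounds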;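 further: fluorescein maleimide labelled GST captured on 4 micron glutathione beads; higher means more loss of bead fluorescence from quenching or blocked binding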
Each line names hits and unclear results; the compound was inactive in the other large screens (follow-up assays come after a bar, where shown). Shown are actives, neighbours in structure and some others; about 2.3% of the full set was active somewhere.

Cc1ccnc(NC(=O)c2cccc(S(=O)(=O)N3CCCC3)c2)c1	Arrestin-AP2 inh 60 | Arr AP2 CP1 inactive | GST GSH counter inactive
Cc1c(C(=O)N(Cc2ccccc2)C(C)C)cnn1-c1ccccc1	none
COc1ccc(NC(=O)/C(=C\c2cccnc2)NC(=O)c2cccs2)cc1	none
CCCN(CCC)CCNC(=O)C1CCN(S(=O)(=O)c2cccc3nsnc23)CC1	none
CN1c2ccccc2-c2ccccc2S1(=O)=O	none (no result: MEKK2wt PB1 HTS, MEKK3 PB1 HTS, MEKK2mut PB1 HTS)
O=C(NCc1cccc(F)c1)C1CCC(=O)N(CCc2cccc(F)c2)C1 (configuration not stated)	none | Arr AP2 CP1 inactive
CCOC(=O)CSC1=N/C(=C\c2cccnc2)C(=O)N1c1ccc(OC)cc1	Arrestin-AP2 inh 105 | Arr AP2 CP1 inactive | GST GSH counter inactive
CCCn1c(=O)c2[nH]cnc2n(-c2ccc(Cl)cc2)c1=O	Arrestin-AP2 inh 58 | Arr AP2 CP1 inactive | GST GSH counter inactive
Cc1ccc(C2CC(c3cccs3)=NN2C(=O)CSc2nc3ccccc3o2)cc1 (configuration not stated)	Arrestin-AP2 inh 62 | Arr AP2 CP1 inactive | GST GSH counter inactive
O=c1c2c3c(sc2nc2n1CCCCC2)CCC3	Arrestin-AP2 inh 104 | Arr AP2 CP1 inactive | GST GSH counter inactive
Cc1nn(C(C)C(=O)NCCCN2CCCCC2C)c(=O)c2c1sc1ccccc12 (configuration not stated)	none
NC(=O)c1sc(-c2ccsc2)cc1NS(=O)(=O)c1ccc(C(F)(F)F)cc1	none
COc1ccc(CC(=O)NNC2=Nc3cccc4cccc2c34)cc1	Arrestin-AP2 inh 58 | Arr AP2 CP1 inactive | GST GSH counter inactive
CNS(=O)(=O)c1cn(CC(=O)N(C)Cc2ccccc2)cc1S(=O)(=O)NC	none
CCc1ccc(OCC(=O)NNCC(=O)Nc2ccc(OC)cc2)cc1	Arrestin-AP2 inh 58 (no result: MEKK2wt PB1 HTS, MEKK3 PB1 HTS, MEKK2mut PB1 HTS) | Arr AP2 CP1 inactive | GST GSH counter inactive
CCCOc1ccc(C(=O)CCNc2cccc(Cl)c2)cc1	Arrestin-AP2 inh 57 | Arr AP2 CP1 inactive | GST GSH counter inactive
Cc1cc(C)cc(NC(=O)Cn2c(=O)oc3cc(S(=O)(=O)N4CC(C)CC(C)C4)ccc32)c1 (configuration not stated)	Arrestin-AP2 inh 97 | Arr AP2 CP1 inactive | GST GSH counter inactive
CC(C)CNC(=O)Cn1c(=O)c2c(ncn2CC(C)C)n(Cc2ccccc2)c1=O	none
Cc1cc2ccccc2n1CCNC(=O)C1CC1	none
O=C(O)c1ccc(Cn2cc(/C=C\[N+](=O)[O-])c3ccccc32)o1	none
O=c1[nH]c2c(c(=O)[nH]1)OCN(Cc1ccccc1)C2	none (no result: MEKK2wt PB1 HTS, MEKK3 PB1 HTS, MEKK2mut PB1 HTS)
Cc1ccc(CCCNC(=O)C2CCC(=O)N(Cc3cccc(F)c3)C2)cc1 (configuration not stated)	none | Arr AP2 CP1 inactive | GST GSH counter inactive
Cc1ccc(N/N=C(\C#N)C(=N)N2CCOCC2)cc1	none
CC(=O)CC(c1ccccc1)S(=O)(=O)c1ccc([N+](=O)[O-])cc1 (configuration not stated)	none
CN(C)C(=O)CN1C(=O)NC2(CCc3ccccc32)C1=O (configuration not stated)	none
C=CCSc1nnc(NC(=O)C2CC(=O)N(Cc3ccc(C)cc3)C2)s1 (configuration not stated)	Arrestin-AP2 inh 56 (no result: MEKK2wt PB1 HTS, MEKK3 PB1 HTS, MEKK2mut PB1 HTS) | Arr AP2 CP1 inactive | GST GSH counter inactive
Cn1c(=O)n(C)c2cc(N3CCOCC3)c(NC(=O)c3ccc(F)cc3)cc21	none | Arr AP2 CP1 inactive | GST GSH counter inactive
Cc1c(C(=O)NCCSCc2cccc(C(F)(F)F)c2)cnn1-c1ccc(Cl)cc1	none
Cc1ccc(N(C(=O)c2cc3ccccc3oc2=O)C2C=CS(=O)(=O)C2)cc1 (configuration not stated)	none
N#CCCSCc1ccc(C(=O)O)o1	none
O=C(Nc1c2c(nn1-c1ccccc1)CS(=O)(=O)C2)c1cc2ccccc2o1	none
Cc1cc(C(=O)Nc2cccc(S(=O)(=O)N3CCCCC3)c2)c2ccccc2n1	none | Arr AP2 CP1 inactive | GST GSH counter inactive
Cc1ccc(NC(=O)CNS(=O)(=O)c2ccc(F)cc2)cc1C	Arrestin-AP2 inh 55 | Arr AP2 CP1 inactive | GST GSH counter inactive
Cc1cc(Cl)ccc1NC(=O)CCC(=O)N/N=C/c1cc([N+](=O)[O-])ccc1O	Arrestin-AP2 inh 105 | Arr AP2 CP1 inactive | GST GSH counter inactive
CCC(C(=O)Nc1ccc2c(c1)OCCO2)n1c(=O)[nH]c2ccccc2c1=O (configuration not stated)	none | Arr AP2 CP1 inactive | GST GSH counter inactive
O=C1S/C(=C\c2ccc(O)c([N+](=O)[O-])c2)C(=O)N1Cc1cccc([N+](=O)[O-])c1	none
CN(CCOc1ccccc1)C(=O)c1cc([N+](=O)[O-])cc([N+](=O)[O-])c1	Arrestin-AP2 inh 60 | Arr AP2 CP1 inactive | GST GSH counter inactive
O=C(NCCOc1ccccc1)c1cc(C(=O)NCCOc2ccccc2)cc([N+](=O)[O-])c1	none
Cc1c(Cl)cccc1NC(=O)Nc1ccc(C(N)=O)cc1	Arrestin-AP2 inh 104 | Arr AP2 CP1 inactive | GST GSH counter inactive
CC(C)(C)OC(=O)N1CCCC(C(=O)Nc2ccc(C(=O)N3CCOCC3)cc2)C1 (configuration not stated)	none (no result: MEKK2wt PB1 HTS, MEKK3 PB1 HTS, MEKK2mut PB1 HTS)
COc1ccc(N/C=C/C(=O)C(F)(F)F)cc1	none
Cc1ccc(CN2CC(C(=O)N(CC(C)C)c3c(N)n(Cc4ccccc4)c(=O)[nH]c3=O)CC2=O)cc1 (configuration not stated)	none (no result: MEKK2wt PB1 HTS, MEKK3 PB1 HTS, MEKK2mut PB1 HTS)
CC(=O)NCCc1nc2cc(NC(=O)COc3ccc(C)cc3)ccc2n1C	none
COc1cccc(C(=O)NC(=S)Nc2ccc3oc(=O)ccc3c2)c1	none
Cc1csc(SCC(=O)Nc2ccccc2[N+](=O)[O-])n1	none
O=C(Nc1cc(C(F)(F)F)ccc1N1CCOCC1)C1=COCCO1	Arrestin-AP2 inh 55 (no result: MEKK2wt PB1 HTS, MEKK3 PB1 HTS, MEKK2mut PB1 HTS) | Arr AP2 CP1 inactive | GST GSH counter inactive
CC1CCN(S(=O)(=O)c2ccc3c(c2)c(=O)c(C(=O)NCc2ccco2)cn3C)CC1	none
Cc1cccc(CN2CCN(C(C)C(=O)NC(C)c3ccccc3)CC2)c1 (configuration not stated)	Arrestin-AP2 inh 56 | Arr AP2 CP1 inactive | GST GSH counter inactive
C#CCOCCOCCOCCNc1nc(N2CCN(C(=O)[C@H](CCCCN)n3cc([C@@H](N)[C@H](C)CC)nn3)CC2)nc(N2CCN(C(=O)[C@H](CCCCN)n3cc([C@@H](N)CC(N)=O)nn3)CC2)n1	none (no result: MEKK2wt PB1 HTS, MEKK3 PB1 HTS, MEKK2mut PB1 HTS)
CCC(C)(C)NC(=O)CN(CCc1cccc(C)c1)C(=O)c1csnn1	none
O=C(COC(=O)C1CCCCC1)Nc1ccc(S(=O)(=O)N2CCOCC2)cc1	none
Cn1c(CCCNC(=O)c2ccco2)nc2ccccc21	none (no result: MEKK2wt PB1 HTS, MEKK3 PB1 HTS, MEKK2mut PB1 HTS)
CCn1c(=O)n(CC)c2cc(N3CCCC3)c(NC(=O)c3cc(Cl)ccc3OC)cc21	Arrestin-AP2 inh 54 | Arr AP2 CP1 inactive | GST GSH counter inactive
CC(C)(C)NC(=O)/C(=C/c1ccco1)c1ccccc1	Arrestin-AP2 inh 88 | Arr AP2 CP1 inactive | GST GSH counter inactive
Cc1ccccc1OCC(=O)OCC(=O)NCc1ccccc1	none (no result: MEKK2wt PB1 HTS, MEKK3 PB1 HTS, MEKK2mut PB1 HTS)
COc1ccc([C@@H]2C[C@H](c3ccccc3)Oc3cc(C)cc(C)c32)cc1	none
